Results from ChEMBL document CHEMBL1156295, “In vitro and in vivo photocytotoxicity of boron dipyrromethene derivatives for photodynamic therapy” (J Med Chem, 2010).

Key:
Assay type in all cases: functional, cell-based
[1] = Phototoxicity against human HK1 cells irradiated with 4.1 J/cm^2 broad spectrum light treated 2 hrs before irradiation measured after 24 hrs by MTT assay; details: HK-1, light or radiation study
Summary of the method: (§1)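 HL60 at 15000 cells/well; HSC-2 and HK1 at 3000 cells/well, adhered overnight; phenol-red-free medium with 10% FBS. Compound tested at 0.001–100.0 μM from DMSO stock; controls 0.01% DMSO. After 2 h, irradiated with broad-spectrum light at 6.8 mW/cm2, or dark. After 24 h, MTT 4 h at 37 °C, formazan in DMSO, A570. Three determinations, mean ± SD.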

[2] = tested on: HL-60; assay: Phototoxicity against human HL60 cells irradiated with 4.1 J/cm^2 broad spectrum light treated 2 hrs before irradiation measured after 24 hrs by MTT assay; details: HL-60, light or radiation study; summary of the method: as §1
[3] = Cytotoxicity against human HK1 cells after 24 hrs by MTT assay; details: HK-1, 24 h; summary of the method: as §1
[4] = tested on: HSC-2; assay: Phototoxicity against human HSC2 cells irradiated with 4.1 J/cm^2 broad spectrum light treated 2 hrs before irradiation measured after 24 hrs by MTT assay; details: HSC-2, light or radiation study; summary of the method: as §1
[5] = tested on: HL-60; assay: Cytotoxicity against human HL60 cells after 24 hrs by MTT assay; details: HL-60, 24 h; summary of the method: as §1
[6] = tested on: HSC-2; assay: Cytotoxicity against human HSC2 cells after 24 hrs by MTT assay; details: HSC-2, 24 h; summary of the method: as §1

Q: For `CC1=C(/C=C/C(=O)O)C(C)=[N+]2C1=Cc1c(C)cc(C)n1[B-]2(F)F`, which IC50 [1] is on record?
A: > 100 µM

Q: And the IC50 [2]?
A: > 100 µM

Q: What about the IC50 [3] of the same molecule?
A: > 100 µM

Q: What about the IC50 [4] of the same molecule?
A: > 100 µM

Q: What about the IC50 [5] of the same molecule?
A: > 100 µM

Q: And the IC50 [6]?
A: > 100 µM

Q: With `CC1=CC(C)=[N+]2C1=Cc1c(C)cc(C)n1[B-]2(F)F` as the molecule, how does the IC50 [1] read?
A: 6.2 µM

Q: And the IC50 [2]?
A: 4.4 µM

Q: What about the IC50 [3] of the same molecule?
A: 76.8 µM

Q: And the IC50 [4]?
A: 8.7 µM

Q: What about the IC50 [5] of the same molecule?
A: > 100 µM

Q: What about the IC50 [6] of the same molecule?
A: > 100 µM

Q: With `CCCCOC(=O)/C=C/C1=C(C)C2=Cc3c(C)cc(C)n3[B-](F)(F)[N+]2=C1C` as the molecule, how does the IC50 [1] read?
A: 1.1 µM

Q: And the IC50 [2]?
A: 0.49 µM

Q: What about the IC50 [3] of the same molecule?
A: 99.6 µM

Q: What about the IC50 [4] of the same molecule?
A: 0.6 µM

Q: And the IC50 [5]?
A: > 100 µM

Q: And the IC50 [6]?
A: > 100 µM

Q: For `CC1=C(I)C(C)=[N+]2C1=C(c1ccc(I)cc1)c1c(C)c(I)c(C)n1[B-]2(F)F`, which IC50 [1] is on record?
A: 0.69 µM

Q: And the IC50 [2]?
A: 0.42 µM

Q: And the IC50 [3]?
A: 95.5 µM

Q: And the IC50 [4]?
A: 0.5 µM

Q: What about the IC50 [5] of the same molecule?
A: 10 µM

Q: And the IC50 [6]?
A: 10 µM

Q: Which results are given for `COC(=O)C1=CCCCC1C1=C(C)C2=Cc3c(C)cc(C)n3[B-](F)(F)[N+]2=C1C` (configuration not stated)?
A: IC50 [1]: 5 µM; IC50 [2]: 4.9 µM; IC50 [3]: > 100 µM; IC50 [4]: 4.1 µM; IC50 [5]: > 100 µM; IC50 [6]: > 100 µM

Q: Which IC50 [1] does the source give for `COC(=O)C1=CCCC1C1=C(C)C2=Cc3c(C)c(C4CCC=C4C(=O)OC)c(C)n3[B-](F)(F)[N+]2=C1C` (configuration not stated) here?
A: 4.8 µM

Q: What about the IC50 [2] of the same molecule?
A: 3.8 µM

Q: And the IC50 [3]?
A: > 100 µM

Q: And the IC50 [5]?
A: > 100 µM

Q: Which IC50 [1] does the source give for `CC1=CC(C)=[N+]2C1=C(c1ccc(I)cc1)c1c(C)cc(C)n1[B-]2(F)F` here?
A: 5.7 µM

Q: What about the IC50 [2] of the same molecule?
A: 2.7 µM

Q: And the IC50 [3]?
A: > 100 µM

Q: What about the IC50 [4] of the same molecule?
A: 5.1 µM

Q: What about the IC50 [5] of the same molecule?
A: > 100 µM

Q: What about the IC50 [6] of the same molecule?
A: > 100 µM

Q: With `CC1=C(I)C(C)=[N+]2C1=Cc1c(C)c(I)c(C)n1[B-]2(F)F` as the molecule, how does the IC50 [1] read?
A: 0.57 µM

Q: And the IC50 [2]?
A: 0.062 µM

Q: What about the IC50 [3] of the same molecule?
A: > 100 µM

Q: What about the IC50 [4] of the same molecule?
A: 0.64 µM

Q: What about the IC50 [5] of the same molecule?
A: > 100 µM

Q: What about the IC50 [6] of the same molecule?
A: > 100 µM

Q: What does the source list for `CCCCOC(=O)/C=C/C1=C(C)C2=Cc3c(C)c(/C=C/C(=O)OCCCC)c(C)n3[B-](F)(F)[N+]2=C1C`?
A: IC50 [1]: > 100 µM; IC50 [2]: 57.7 µM; IC50 [3]: > 100 µM; IC50 [4]: 37.7 µM; IC50 [5]: > 100 µM; IC50 [6]: > 100 µM

Q: What does the source list for `CC1=C(S(=O)(=O)O)C(C)=[N+]2C1=C(c1ccc(I)cc1)c1c(C)c(S(=O)(=O)O)c(C)n1[B-]2(F)F`?
A: IC50 [1]: 59 µM; IC50 [2]: 54.3 µM; IC50 [3]: > 100 µM; IC50 [4]: 59.4 µM; IC50 [5]: > 100 µM; IC50 [6]: > 100 µM

Q: For `CC1=C(/C=C/S(=O)(=O)O)C(C)=[N+]2C1=Cc1c(C)cc(C)n1[B-]2(F)F`, which IC50 [1] is on record?
A: > 100 µM

Q: What about the IC50 [2] of the same molecule?
A: > 100 µM

Q: And the IC50 [3]?
A: > 100 µM

Q: And the IC50 [4]?
A: > 100 µM

Q: What about the IC50 [5] of the same molecule?
A: > 100 µM

Q: What about the IC50 [6] of the same molecule?
A: > 100 µM

Q: With `COC(=O)/C=C/C1=C(C)C2=Cc3c(C)c(/C=C/C(=O)OC)c(C)n3[B-](F)(F)[N+]2=C1C` as the molecule, how does the IC50 [1] read?
A: 8.5 µM

Q: What about the IC50 [2] of the same molecule?
A: 5.2 µM

Q: What about the IC50 [3] of the same molecule?
A: > 100 µM

Q: And the IC50 [4]?
A: 11.1 µM

Q: What about the IC50 [5] of the same molecule?
A: > 100 µM

Q: And the IC50 [6]?
A: > 100 µM

Q: With `CC1=C(C=O)C(C)=[N+]2C1=Cc1c(C)cc(C)n1[B-]2(F)F` as the molecule, how does the IC50 [1] read?
A: > 100 µM

Q: And the IC50 [2]?
A: > 100 µM

Q: What about the IC50 [3] of the same molecule?
A: > 100 µM

Q: What about the IC50 [4] of the same molecule?
A: > 100 µM

Q: What about the IC50 [5] of the same molecule?
A: > 100 µM

Q: And the IC50 [6]?
A: > 100 µM

Q: Which results are given for `COC(=O)/C=C/C1=C(C)C2=Cc3c(C)cc(C)n3[B-](F)(F)[N+]2=C1C`?
A: IC50 [1]: 5.3 µM; IC50 [2]: 4.8 µM; IC50 [3]: > 100 µM; IC50 [4]: 5.4 µM; IC50 [5]: > 100 µM; IC50 [6]: > 100 µM
